# Sampled rows, rich in hits. Any-hit rate of the full collection: about 3.7%.
# HMGR II inh – inhibitors of class II HMG-CoA reductase from Enterococcus faecalis; purified E. faecalis HMGR, NADPH absorbance 340 nm kinetic; inhibition, % at 10 µM; 190,000 compounds, 0.41% hits; AID 1066;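 active = inhibition above a set limit, the median over all tested compounds plus 3 SD, cut at about 9.5% in these data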;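 also: enzyme runs in reverse so mevalonate oxidation gives rising NADPH absorbance; 0% = complete reaction with DMSO and 100% = background rate lacking mevalonate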
# Yeast growth inh – chemicals that inhibit yeast BB579 growth in restrictive medium (lifespan-shortening candidates); AID 804; inhibition, % at 10 µM; 140,000 compounds, 0.51% hits; S. cerevisiae BB579 growth, OD615, 48 h;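 active = inhibition above a set limit, 3 SD over the mean compound inhibition, cut at about 44% in these data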
#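 Test system: Saccharomyces cerevisiae DeaD strain BB579, replicative lifespan model yeast | Buffer or medium: Restrictive CSMM-D medium | Doses: One dose, 10 µM compound with 0.25% DMSO | Incubation: 48 h exposure, 30 °C | Detection: Culture absorbance at 615 nm | Control set: Amphotericin B at 10 µg/mL as positive control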
# Insulin prom inh – TRM-6 insulin promoter activity inhibition | TRM-6 cells (human fetal islet line), insulin promoter-eGFP reporter, imaging; reporter expression induced with tamoxifen | inhibition, % at 2 µM | 130,000 compounds, 0.9% hits | AID 1273;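 active = inhibition above the mean plus 3 SD, with well images judged a real hit on visual review, cut at about 60% in these data, passing the limit was not always enough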
# Yeast lifespan up – extends the lifespan of yeast; S. cerevisiae growth with nicotinamide, OD615; deaD strain in restrictive glucose medium; inhibition of the nicotinamide effect, % at 10 µM; 130,000 compounds, 0.68% hits; AID 775;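 active = inhibition above a set limit, placed 3 SD over the median of all compounds, cut at about 26% in these data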;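 also: 0% = nicotinamide-treated wells and 100% = cells grown without nicotinamide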
#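 Buffer or medium: CSMM-D glucose medium, restrictive; test system: modified budding yeast, DeaD strain; compound: single dose 10 µM compound, 0.25% DMSO; schedule: culture preincubation 4 h, compound exposure 48 h, both 30 °C; detection: optical density (absorbance) at 615 nm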
# RAM network inh – inhibitors of the yeast RAM network | S. cerevisiae dse1pr::URA3 reporter, 5-FOA growth OD615, 2 d; analog-sensitive cbk1-as2 kinase mutant strain | inhibition, % at 50 µM | 190,000 compounds, 1.8% hits | AID 868;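 active = inhibition above a set limit, 3 SD over mean compound inhibition, cut at about 8.4% in these data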;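 also: 0% = DMSO-only wells with no growth and 100% = 10 µM 1-NA-PP1 full growth; inhibition rescues growth on 5-FOA so higher OD means more RAM inhibition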
# Starred values were filed as active, the others as inactive; ? = inconclusive; nt = no result shown.
SMILES,HMGR II inh,Yeast growth inh,Insulin prom inh,Yeast lifespan up,RAM network inh
CC1=NN(c2ccccc2)C(=O)C1C(=O)c1ccccc1 (stereo not given),0,-32,nt,28*,-2
CCSc1nc(N)c2c(C)c(C)sc2n1,-1,-70,78*,nt,2
O=C(OCC(=O)N1CCc2ccccc21)c1cncc(Br)c1,1,nt,nt,nt,3
CC(Oc1ccc(Cl)cc1Cl)C(=O)NCCC1=CCCCC1 (stereo not given),0,-48,-35,1,5
COc1cc2c(cc1OC)C1(Nc3c-2c(-c2ccccc2)nn3-c2ccccc2)C(=O)Nc2ccccc21 (stereo not given),-2,-42,-22,0,6
CCOc1cccc(C2C(C#N)=C(N)Oc3cc(C)oc(=O)c32)c1OCC (stereo not given),-2,-56,82*,-7,1
COc1ccc(Cl)cc1NC(=S)Nc1cccnc1,5,nt,24,nt,-1
COC(=O)CN1C(=S)N(c2ccc(OC)cc2)C(=O)/C1=C/c1ccc(OC)cc1,-4,nt,48,nt,11*
CC1OC(Oc2ccc3ccc(=O)oc3c2-c2c(O)ccc3cc(Oc4ccc5ccc(=O)oc5c4)c(=O)oc23)C(O)C(O)C1O (stereo not given),6,-26,0,-1,2
Cc1ccc(CNC(=O)CNC(=O)c2c(C)nn(C)c2Cl)cc1,-3,nt,nt,nt,1
CCC1CCCCN1C(=O)CSc1nnc(-c2ccc(Cl)cc2)o1 (stereo not given),-1,18,nt,4,5
O=C(NC1CCCc2ccccc21)c1ccccc1 (stereo not given),-5,-32,23,4,1
CC(NC(=O)c1ccccc1NC(=O)c1ccccc1)C(=O)N1CCOCC1 (stereo not given),0,-11,-62,3,0
Cc1nc2ccccc2c2c1C(=O)N(C)C2=O,-3,66*,14,-9,0
O=C(CCCCCCCC(=O)c1ccccc1)c1ccccc1,-2,nt,nt,nt,0
CCCCCCOC(=O)C[N+](C)(C)CCOC1CC2CCC1(C)C2(C)C (stereo not given),1,8,-27,-14,-1
CCc1ccc(N(CC(=O)NC2CCCC2)S(=O)(=O)c2c(C)noc2C)cc1,0,-99,nt,0,9.0*
C=CCN(CC=C)c1nc2ccccc2nc1C(C#N)C(=O)OC(C)C (stereo not given),-2,-34,-47,36*,1
CCOC(=O)/C(C#N)=C/c1ccc(SC)cc1,14*,nt,-15,nt,0
O=C(O)CSc1c(-c2ccccc2)c2cc(Cl)ccc2[nH]c1=O,1,-26,nt,-1,8
Cc1cc(C)cc(N(CCC(=O)O)S(=O)(=O)c2ccc3ccccc3c2)c1,0,-30,-40,33*,5
CC(C)(C)C(=O)Nc1cc(C(F)(F)F)ccc1-n1ccnc1,13*,nt,nt,nt,2
O=C(CSc1ncccn1)NN=C1CCCCCC1,-5,-46,67*,0,0
Cc1cc(C(=O)NNC(=S)NCc2ccco2)nn1C,-5,nt,0,nt,2
Cc1nc2ccc(S(=O)(=O)NCC(=O)Nc3cccc(F)c3)cc2s1,-3,nt,-13,nt,2
SMILES,HMGR II inh,Yeast growth inh,Insulin prom inh,Yeast lifespan up,RAM network inh
NC(=O)COC(=O)c1ccccc1Nc1ccc(SC(F)F)cc1,1,9,3,-4,-1
CCc1ccc(S(=O)(=O)c2nnn3c2nc(NCCNC(C)=O)c2ccccc23)cc1,-1,nt,83*,nt,6
CC1CCCC(NC(=O)COC(=O)COc2ccccc2Cl)C1C (stereo not given),11*,nt,42,nt,3
CCOC(=O)c1c(NC(=O)CSc2nnnn2CC)sc(C)c1C,-1,-44,nt,-2,8.9*
O=C(c1c[nH]c(C(=O)C(Cl)(Cl)Cl)c1)c1ccccc1Cl,2,67*,nt,90*,-1
CC(C)C(NS(=O)(=O)c1ccccc1)C(=O)OCc1cc([N+](=O)[O-])cc2c1OCOC2 (stereo not given),-5,-28,nt,-2,6
O=C(O)C1CCC(Cn2c(SCc3cc(=O)n4cc(Cl)ccc4n3)nc3ccsc3c2=O)CC1 (stereo not given),-3,nt,50,nt,9.2*
Cc1ccc(Oc2nc3ccccc3n3c(C)nnc23)c(C)c1,1,-76,nt,74*,0
O=C(CCN1C(=O)c2ccccc2C1=O)Nc1ccc(-c2nc3ccccc3s2)cc1,-3,-21,22,1,8.9*
CN(C)c1ccc(-n2cccc2/C=C/[N+](=O)[O-])cc1,-1,nt,23,nt,5
N#CCCN/N=C(\Cc1nc2ccccc2[nH]1)c1ccccc1,-4,-2,31,14,-1
ON/C=N/C(=S)Nc1ncc(C(F)(F)F)cc1Cl,18*,nt,nt,nt,1
Cc1cc(C)cc(CSCC(=O)NN=C2CCCCCC2)c1,-4,-32,-47,-1,0
CCOC(=O)c1ccccc1NC(=O)Cn1c(=O)n(Cc2ccccc2)c(=O)c2c(C)c(C)sc21,-3,-45,-20,4,4
Cc1ccc(OC(=S)Nc2ccc(O)cc2)cc1,-5,84*,-328,nt,1
Nc1c(C(=O)NCc2ccc3c(c2)OCO3)c2nc3ccccc3nc2n1CCCN1CCOCC1,-5,-36,nt,-25,9.8*
CSc1ccccc1C(=O)NCC(c1ccco1)N1CCCCC1 (stereo not given),12*,nt,-38,nt,1
COc1cc(C(c2sc3nc(C)nn3c2O)N2CCOCC2)cc(OC)c1OC (stereo not given),-6,-18,nt,-5,1
CC(=O)N1CCN(c2ccccc2NC(=O)COc2ccc(Br)cc2)CC1,13*,-16,-57,-23,4
COc1cc(NC(=S)NCCC(c2ccccc2)c2ccccc2)cc(OC)c1,-4,13,19,-4,9.1*
CCn1c(-c2cccs2)nc2ccccc21,0,-24,?,nt,1
CC1=C(C(=O)Nc2ccc(C)cn2)C(c2cnn(C)c2)C2=C(CCCC2=O)N1 (stereo not given),-2,-44,42,3,3
c1coc(-c2ccnc3ncnn23)c1,-4,nt,37,nt,3
Cc1nc(SCc2ccc(Cl)cc2)ncc1C(=O)O,-4,nt,-15,nt,2
COC(=O)c1c(NC(=O)COC(=O)Cn2cnc3ccccc32)sc2c1CCCC2,-12,-25,20,-4,1
O=C(Nc1ccccc1Cl)c1ccccc1Cc1ccccc1,-4,-20,nt,1,0

# Screens: PubChem, several laboratories
